Laboratory results as given in ChEMBL document CHEMBL1127667, “Synthesis of benzo-fused benzodiazepines employed as probes of the agonist pharmacophore of benzodiazepine receptors” (J Med Chem, 1994).

What was measured:
[1] = target: GABA-A receptor; anion channel; assay: In vitro inhibitory concentration of compound against benzodiazepine receptor from rat cerebral cortex using [3H]- flunitrazepam was evaluated; assay type: tissue-based
Summary of the method: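 Rat cerebral cortex membranes prepared in 50 mM Tris-citrate, pH 7.4, washed three times. About 0.1 mg protein incubated with [3H]flunitrazepam (~1 nM final) and NaCl at 0-4 °C for 60 min. Bound ligand collected by GF/B filtration. IC50 taken from at least six inhibitor concentrations. Mean ± SEM of at least three determinations.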

Mus musculus [2] = species: Mus musculus; assay: Compound was tested for myorelaxant effect in mice; assay type: functional
Summary of the method: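 Male NIH/Swiss mice, 25-30 g, groups of three to eight, dosed ip with graded amounts in diluted Emulphor/saline (1:9) or vehicle. At 12 min, mice were hung by the forepaws on a 1.5-mm wire 60 cm above the bench. Three falls within 1 min counted as muscle relaxation. ED50 derived from the dose-response.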

Mus musculus [3] = species: Mus musculus; assay: Compound was tested for anticonvulsant effect in mice; assay type: functional
Summary of the method: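 Male NIH/Swiss mice, 25-30 g, groups of three to eight, given graded ip doses in diluted Emulphor/saline (1:9) or vehicle. PTZ 80 mg/kg injected 15 min after dosing. Protection from PTZ-induced convulsions scored. ED50 derived from the dose-response.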

[4] = target: T1, GABA-A receptor; anion channel (Mus musculus) (UniProt Q8BHJ7+P26048+Q8QZW7+P50571+Q9R0Y8+P22723+A2AMW3+P62812+Q9JLF1+P26049+P22933+Q9D6F4+P63080+P27681+P16305); assay: In vivo activity of compound was evaluated against benzodiazepine receptor in mice; assay type: functional, organism-based
Summary of the method: (§1)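 Adult male NIH/Swiss mice, groups of three to eight, given graded ip doses in diluted Emulphor/saline (1:9). Muscle relaxation tested on a wire at 12 min. PTZ given at 15 min: 80 mg/kg to test anticonvulsant action, 40 mg/kg to test proconvulsant action.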

[5] = target: T1, GABA-A receptor; anion channel (Mus musculus); assay: In vivo activity against GABA-A benzodiazepine receptor in mice; assay type: functional, organism-based; set-up: unit not given here; summary of the method: as §1

SMILES: O=C1CN=C(c2ccccc2F)c2cc(Cl)c(Cl)cc2N1
- IC50 [1]: 3.6 nM

SMILES: CN1C(=O)CN=C(c2ccccc2)c2c1ccc1ccccc21
- IC50 [1]: > 1000 nM

SMILES: CN1C(=O)CN=C(c2ccccc2F)c2cc3ccccc3cc21
- ED50 (Mus musculus [2]): 15 mg/kg
- IC50 [1]: 55 nM
- ED50 (Mus musculus [3]): 15 mg/kg

SMILES: Cc1cc2c(cc1Cl)NC(=O)CN=C2c1ccccc1F
- Activity [4]: 0
- IC50 [1]: 14 nM

SMILES: O=C1CN=C(c2ccccc2)c2c(Cl)cccc2N1
- Activity [4]: 0
- IC50 [1]: 320 nM

SMILES: CN1C(=O)CN=C(c2ccccc2)c2cc(Cl)c(Cl)cc21
- Activity [4]: Weak activity
- IC50 [1]: 40 nM

SMILES: CN1C(=O)CN=C(c2ccccc2F)c2ccc3ccccc3c21
- IC50 [1]: 260 nM

SMILES: O=C1CN=C(c2ccccc2F)c2ccc3ccccc3c2N1
- IC50 [1]: 120 nM

SMILES: O=C1CN=C(c2ccccc2)c2c(ccc3ccccc23)N1
- IC50 [1]: > 1000 nM

SMILES: C=Cc1ccc2c(c1)C(c1ccccc1)=NCC(=O)N2
- Activity [4]: Weak activity
- IC50 [1]: 24 nM

SMILES: O=C1CN=C(c2ccccc2F)c2c(ccc3ccccc23)N1
- IC50 [1]: > 1000 nM

SMILES: Cc1cc2c(cc1C)C(c1ccccc1)=NCC(=O)N2
- Activity [5]: 132

SMILES: CN1C(=O)CN=C(c2ccccc2F)c2c1ccc1ccccc21
- IC50 [1]: > 1000 nM

SMILES: CN1C(=O)CN=C(c2ccccc2F)c2c(Cl)cccc21
- Activity [4]: 0
- IC50 [1]: 150 nM

SMILES: Cc1cc(C)c2c(c1)C(c1ccccc1)=NCC(=O)N2
- Activity [5]: 792

SMILES: CN1C(=O)CN=C(c2ccccc2)c2cc(Cl)ccc21
- Activity [4]: 1.39

SMILES: CN1C(=O)CN=C(c2ccccc2)c2cc3ccccc3cc21
- IC50 [1]: > 1000 nM

SMILES: Cc1cc([N+](=O)[O-])cc2c1NC(=O)CN=C2c1ccccc1
- Activity [5]: 8.12

SMILES: O=C1CN=C(c2ccccc2)c2cc(Cl)cc(Cl)c2N1
- Activity [5]: 8

SMILES: CCOC(=O)c1ncc2[nH]c3ccc(OCc4ccccc4)cc3c2c1COC
- IC50 [1]: 5 nM

SMILES: CN1C(=O)CN=C(c2ccccc2)c2ccc3ccccc3c21
- IC50 [1]: > 1000 nM

SMILES: O=C1CN=C(c2ccccc2)c2ccc3ccccc3c2N1
- IC50 [1]: > 1000 nM

SMILES: O=C1CN=C(c2ccccc2)c2cc3ccccc3cc2N1
- IC50 [1]: 400 nM

SMILES: O=C1CN=C(c2ccccc2F)c2cc3ccccc3cc2N1
- IC50 [1]: > 1000 nM

SMILES: O=C1CN=C(c2ccccc2)c2cc(-c3ccccc3)ccc2N1
- Activity [5]: 781
